# NR2E3 ag-1 = activates human NR2E3 receptor; Q9Y5X4; AID 602229; CHO-S Gal4-NCOR/VP16-NR2E3 two-hybrid, luciferase; inhibition of corepressor binding, % at 3.98 µM; 360,000 tested, 0.35% active;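 active means inhibition above the mean of all tested compounds plus 3 SD, cut at about 70% in these data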;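 further: higher means lower luciferase signal from less NR2E3 corepressor binding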
# Target sequence (Q9Y5X4 whole entry, looked up, the tested form may be a part): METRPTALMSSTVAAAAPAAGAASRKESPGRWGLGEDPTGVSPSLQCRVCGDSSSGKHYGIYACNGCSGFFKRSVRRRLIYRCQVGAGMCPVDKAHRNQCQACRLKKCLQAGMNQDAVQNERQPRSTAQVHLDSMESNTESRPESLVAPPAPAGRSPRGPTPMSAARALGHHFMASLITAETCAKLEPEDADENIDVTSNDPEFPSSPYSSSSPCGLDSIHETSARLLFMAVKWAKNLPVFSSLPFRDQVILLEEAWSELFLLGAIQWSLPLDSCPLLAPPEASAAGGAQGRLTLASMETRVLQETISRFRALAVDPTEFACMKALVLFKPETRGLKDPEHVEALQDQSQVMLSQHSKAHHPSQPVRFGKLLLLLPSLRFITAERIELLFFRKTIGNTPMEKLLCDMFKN
# GAA850 FXN act = increases GAA850 frataxin promoter reporter activity; HEK293 lucGAA850 FXN promoter luciferase reporter, 24 h; percent of 10 µM SAHA response; activation, % at 6 µM; 360,000 tested, 0.56% active; AID 540364;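 active means activation above the average of all compounds screened plus 3 SD, cutoff fixed separately per campaign, cut at about 7.5% in these data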
# NR2E3 ag-2 = activates human photoreceptor nuclear receptor NR2E3; AID 2300; inhibition of corepressor binding, % at 4.78 µM; GST-NR2E3/biotin-RetCOR TR-FRET, 1536-well; 320,000 tested, 0.12% active; Q9Y5X4;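 active means percent inhibition above the cutoff of mean plus 3 SD of all tested compounds, set per screening campaign, cut at about 20% in these data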
#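 System: GST-tagged NR2E3 plus biotinylated RetCOR corepressor; Buffer or medium: pH 7.5 Tris-based buffer; Probe or stimulus: RetCOR corepressor, biotinylated, 7 nM; Doses: compound at 4.8 µM, single dose; Schedule: 5 h incubation at 4 °C; Technique: time-resolved FRET; Evaluation: percent inhibition of TR-FRET ratio; Replication: one well per compound, singlicate testing.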
# Myeloid diff MLP = promotes myeloid progenitor differentiation; calls only at 10 µM; 360,000 tested, 1% active; ER-HoxA9 myeloid progenitors, lysozyme-GFP differentiation, flow cytometry;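 active means normalized GFP-positive differentiation at or above the plate's own cutoff, the solvent-only control mean plus 3 SD; inconclusive means no clear call, values can overlap the other calls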;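 further: cells exposed to compound for four days before flow analysis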
# T cell modulator = T cell immune modulators affecting CD8 T cell-vesicle binding; 2C CD8+ T cell-vesicle binding, flow cytometry; active compounds read low; 330,000 tested, 0.068% active; response (vesicle binding), % at 7 µM;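 active means response, share of CD8 T cells binding vesicles, and their 90th percentile fluorescence all below set limits, cut at about 80% in these data, passing the limit was not always enough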;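 further: values below 100% mean blocked vesicle binding to the CD8+ T cells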
#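 Assay system – 2C mouse CD8+ T cells · Also added – QL9-loaded Drosophila micro-vesicles · Timing – Cell–vesicle co-incubation 1.5 h at 37 °C, staining 20 min on ice · Signal – flow cytometry of vesicle-bound cells · Measure – percent CD8+ FL2 mean versus row control · Controls – Peptide-free naked vesicles (low) and QL9 vesicles with 0.7% DMSO vehicle (high)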
# Myeloid diff CP1 = compounds promoting myeloid differentiation; 2,300 tested, 2% active; calls only; ER-HoxA9 myeloid progenitors, GFP/Mac1 double-positive flow; shares compounds with Myeloid diff MLP;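 active means share of green or green-and-red cells above 9 and 9% in run 1 or 4 and 3% in run 2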
# GFP autofluor = counter-screen for myeloid differentiation promoters: compound fluorescence; shares compounds with Myeloid diff MLP; ER-HoxA9 myeloid progenitors, no estrogen, GFP autofluorescence flow cytometry; vehicle wells 0%, positive control 100%; fluorescence response, % (concentration not given with the values); 2,300 tested, 7.4% active;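 active means over 5% cells positive for green fluorescent reporter, or over 2% positive for both it and APC stain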
# Numbers stand for hits; . = inactive; ? = inconclusive; / = no result given; + = active, no number. Rows were chosen to be rich in hits. Some 2% of all compounds tested hit in one or more screens of this group.
SMILES,NR2E3 ag-1,GAA850 FXN act,NR2E3 ag-2,Myeloid diff MLP,T cell modulator,Myeloid diff CP1,GFP autofluor
C[C@@H]1CCCCO[C@H](CN(C)S(=O)(=O)c2ccc(F)cc2)[C@@H](C)CN([C@H](C)CO)C(=O)c2cc(NC(=O)Nc3ccc(C(F)(F)F)cc3)ccc2O1,.,.,/,.,/,/,/
CN1CCc2c(sc(/N=C/c3c[nH]c4ccccc34)c2C(N)=O)C1,.,.,.,+,.,.,.
CC1(C(=O)Nc2ccccc2F)CCN1C(=O)Cc1ccc(-c2ccccc2)cc1 (configuration not stated),.,.,/,.,/,/,/
CCOC(=O)c1c(C)[nH]c(C(=O)N(C)CC(=O)Nc2ccc(OCC)c(OCC)c2)c1C,.,.,/,.,/,/,/
COc1ccc(-c2noc(CCC(=O)N3CCN(c4ccccc4F)CC3)n2)cc1,.,.,/,.,/,/,/
O=C1CCC(c2ccc3ccccc3c2)O1 (configuration not stated),.,.,/,.,/,.,.
COc1ccc(C2N(c3cccc(Cl)c3)C(=O)C3CCCN32)cc1 (configuration not stated),.,.,.,.,.,/,/
Cc1ccccc1N(CC(=O)NCCSCc1ccco1)S(C)(=O)=O,.,.,.,+,.,.,.
CCN1/C(=C/C=C/c2sc3ccccc3[n+]2CC)Sc2ccccc21,.,.,.,.,.,/,/
COc1ccc(-n2nc(C(=O)NCC(=O)O)c3ccccc3c2=O)cc1,.,.,.,.,.,/,/
CC(=O)N1CCc2cc(S(=O)(=O)NCCC(=O)Nc3cc(C)cc(C)c3)ccc21,.,.,.,.,.,/,/
CN(Cc1nc(-c2cnccn2)no1)C1CC(C)(C)NC(C)(C)C1,.,.,.,.,.,.,.
CCCCCCCCNC(=S)NCCN1CCCCC1,.,.,/,.,/,.,.
CCOc1ccc(NC(=O)C(CC(=O)O)Cc2ccc(C)cc2)cc1 (configuration not stated),.,.,/,.,.,/,/
CCCC[n+]1ccn(-c2nc3ccccc3nc2[N-]S(=O)(=O)c2cccs2)c1,.,.,.,.,.,/,/
CCOC(=O)c1ccc(S(=O)(=O)N2CCC(C(=O)OCC)CC2)cc1,.,.,.,.,.,/,/
COc1cc(CC(=O)OCC(=O)NCc2ccco2)cc(OC)c1OC,.,.,/,+,.,.,.
COc1ccc(Cn2c(=O)c3[nH]cnc3n(-c3ccccc3C)c2=O)cc1,.,.,.,.,.,.,.
C/C(N)=C(/C#N)C(=O)COC(=O)c1cc(C)n(-c2ccc(F)cc2)c1C,.,.,.,+,.,+,.
O=C(Cn1cc2c(n1)CCCC2)NC1CCCCCC1,.,.,.,.,.,/,/
CCC(Oc1nc2ccccc2nc1-c1ccccc1NC(C)=O)C(=O)c1ccccc1 (configuration not stated),.,.,.,+,.,.,.
CCC(=O)N(C)C[C@@H]1Oc2ncc(Br)cc2C(=O)N([C@@H](C)CO)C[C@H]1C,.,.,/,.,/,/,/
CSCCC(C(=O)Nc1c(C)cccc1C)N1CCN(c2ccc(F)cc2)CC1 (configuration not stated),.,/,/,.,/,/,/
Cn1nnnc1Sc1ncnc2scc(-c3ccc([N+](=O)[O-])cc3)c12,.,.,.,?,.,/,/
COc1ccc(/C=C/C(=O)NC2CCCCCCC2)cc1S(=O)(=O)N1CCOCC1,.,.,.,.,.,.,.
SMILES,NR2E3 ag-1,GAA850 FXN act,NR2E3 ag-2,Myeloid diff MLP,T cell modulator,Myeloid diff CP1,GFP autofluor
CCOCCCNC(=S)Nc1ccc2nc(N3CCOCC3)cc(C)c2c1,.,.,.,.,.,/,/
CCCCN(C(=O)c1ccc2c(c1)OCO2)c1c(N)n(CC(C)C)c(=O)[nH]c1=O,.,.,.,.,.,/,/
COC(=O)c1ccc(C(=O)N2CCCCCC2(C)C(=O)NC(C)C)cc1 (configuration not stated),.,.,/,.,/,/,/
Cc1cc(N2CCCC2)ccc1/C=C1\NC(=S)N(C)C1=O,.,.,.,.,.,.,51
CN(C)S(=O)(=O)Oc1ccsc1C(=O)Nc1cccc(Cl)c1Cl,.,.,.,.,.,.,.
COc1ccc(-c2ccc3c(c2)C2CC3CCN2C(=O)OCc2ccccc2)cc1 (configuration not stated),.,.,/,.,/,/,/
CN(C)c1ccc(/C=C2\Oc3ccc(C#Cc4cccc(N)c4)cc3C2=O)cc1,.,.,/,.,.,.,98

# Assay outcomes: PubChem, several laboratories
